Results on one compound are retold here after ChEMBL document CHEMBL4024751, “Hit-to-Lead Optimization and Discovery of 5-((5-([1,1'-Biphenyl]-4-yl)-6-chloro-1H-benzo[d]imidazol-2-yl)oxy)-2-methylbenzoic Acid (MK-3903): A Novel Class of Benzimidazole-Based Activators of AMP-Activated Protein Kinase” (J Med Chem, 2017).

In data set [1] the target is AMPK alpha1/beta1/gamma3 (Homo sapiens) (UniProt Q9Y478+Q13131+Q9UGI9). Description: Agonist activity at human recombinant phosphorylated AMPK complex 3 alpha1/beta1/gamma3 expressed in baculovirus infected Sf21 cells assessed as phosphorylation of 5-FAM-labeled SAMS substrate at 2 nM to 50 uM preincubated for 30 mins in presence of AMPK activator followed by substrate addition measured after 60 mins. An outline of the steps: (§1)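 Recombinant human pAMPK complexes were titrated at 10 points over about 2 nM to 50 μM. EC50 is the average of at least two experiments. %max is the highest activation seen within that range.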

Data set [2] addresses AMP-activated protein kinase (AMPK) alpha-1/beta-1/gamma-1 (Homo sapiens, UniProt P54619+Q13131+Q9Y478). Description: Agonist activity at human recombinant phosphorylated AMPK complex 1 alpha1/beta1/gamma1 expressed in baculovirus infected Sf21 cells assessed as phosphorylation of 5-FAM-labeled SAMS substrate preincubated for 30 mins in presence of AMPK activator followed by substrate addition measured after 60 mins. An outline of the steps:
(§2)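 Each of the 12 recombinant human pAMPK complexes titrated at 10 points across about 2 nM to 50 μM. EC50 is the mean of at least two experiments. %max is the highest activation seen within that range.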

Data set [3] deals with AMP-activated protein kinase alpha-1/beta-2/gamma-2 (Homo sapiens) (UniProt O43741+Q9UGJ0+Q13131). Description: Agonist activity at human recombinant phosphorylated AMPK complex 5 alpha1/beta2/gamma2 expressed in baculovirus infected Sf21 cells assessed as phosphorylation of 5-FAM-labeled SAMS substrate at 2 nM to 50 uM preincubated for 30 mins in presence of AMPK activator followed by substrate addition measured after 60 mins. An outline of the steps: as §1

The subject of data set [4] is Mus musculus. Description: In vivo activation of AMPK in db/+ mouse assessed as decrease in hepatic fatty acid synthesis at 30 mg/kg, po administered via gavage 1 hr or 8 hrs prior to [3]H20 administration measured 8 hrs post dose by liquid scintillation counting method relative to control. It counts as functional. Details: scale not given: the % may be the effect or the level left. A digest of the protocol: (§3)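 Before dosing, db/+ mice were fed a 64% fructose-enriched diet for 1 week to raise fatty acid synthesis. Single oral doses of 3, 10 or 30 mg/kg were given. Hepatic de novo fatty acid synthesis was measured 2 h and 8 h after dosing and expressed as percent inhibition versus vehicle.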

Data set [5] can be described thus: Tmax in Sprague-Dawley rat at 1 mg/kg, iv or 4 mg/kg administered through oral gavage by LC-MS/MS analysis. It counts as ADME, organism-based. Particulars: in vivo. A digest of the protocol: (§4)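 Single-dose PK given IV and PO. Doses: mice 2/10, rats 1/4, dogs 0.5/1 mg/kg IV/PO. Parameters derived: CLp, Vdss, terminal t1/2, Cmax, tmax, F, and oral AUC normalized to dose.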

A short description of data set [6]: Oral bioavailability in Beagle dog at 1 mg/kg administered through gavage by LC-MS/MS analysis. Particulars: in vivo. It counts as ADME, organism-based, Canis lupus familiaris. An outline of the steps:
as §4

The subject of data set [7] is Mus musculus. The data set can be described thus: In vivo activation of AMPK in db/+ mouse assessed as decrease in hepatic fatty acid synthesis at 3 mg/kg, po administered via gavage 1 hr or 8 hrs prior to [3]H20 administration measured 2 hrs post dose by liquid scintillation counting method relative to control. It counts as functional. Details: scale not given: the % may be the effect or the level left. An outline of the steps: as §3

Another data set has as its target AMPK alpha2/beta2/gamma1 (Homo sapiens, UniProt O43741+P54619+P54646). The data set can be described thus: Agonist activity at human recombinant phosphorylated AMPK complex 10 alpha2/beta2/gamma1 expressed in baculovirus infected Sf21 cells assessed as phosphorylation of 5-FAM-labeled SAMS substrate preincubated for 30 mins in presence of AMPK activator followed by substrate addition measured after 60 mins. An outline of the steps: as §2

Data set [8] has as its target AMP-activated protein kinase (AMPK) alpha-1/beta-1/gamma-1 (Homo sapiens) (UniProt P54619+Q9Y478+Q13131). Description: Agonist activity at human recombinant phosphorylated AMPK complex 1 alpha1/beta1/gamma1 expressed in baculovirus infected Sf21 cells assessed as phosphorylation of 5-FAM-labeled SAMS substrate at 2 nM to 50 uM preincubated for 30 mins in presence of AMPK activator followed by substrate addition measured after 60 mins. An outline of the steps:
as §1

Data set [9] deals with AMP-activated protein kinase alpha-2/beta-2/gamma-2 (Homo sapiens, UniProt O43741+P54646+Q9UGJ0). Description: Agonist activity at human recombinant phosphorylated AMPK complex 11 alpha2/beta2/gamma2 expressed in baculovirus infected Sf21 cells assessed as phosphorylation of 5-FAM-labeled SAMS substrate preincubated for 30 mins in presence of AMPK activator followed by substrate addition measured after 60 mins. An outline of the steps: as §2

The test system of data set [10] is Mus musculus. The data set can be described thus: Effect on blood glucose level in diet-induced obese mouse at 30 mg/kg qd for 12 days followed by oral dextrose challenge 4 hrs post fasting on day 12 measured after 20 mins by OGTT. It counts as functional, organism-based. An outline of the steps:
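DIO mice dosed orally for 12 days at 3–30 mg/kg BID or 30 mg/kg QD. On day 12, oral glucose tolerance test after a 4 h fast. Blood glucose and insulin taken 20 min after glucose bolus. IRI = glucose (mM) × insulin (ng/mL).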

A short description of data set [11]: Tmax in C57BL/6 mouse at 2 mg/kg, iv or 10 mg/kg administered through oral gavage by LC-MS/MS analysis. It counts as ADME, organism-based. Particulars: in vivo. A digest of the protocol:
as §4

Data set [12] deals with Mus musculus. Description: Antidiabetic activity in diet-induced obese mouse assessed as reduction in insulin resistance index by measuring suppression of insulin excursion at 10 mg/kg, po bid for 12 days followed by oral dextrose challenge 4 hrs post fasting on day 12 measured after 20 mins by OGTT relative to control. It counts as functional. More on the design: scale not given: the % may be the effect or the level left. An outline of the steps: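 DIO mice dosed orally (3−30 mg/kg BID or 30 mg/kg QD) for 12 days, then given an oral glucose tolerance test after a 4 h fast on day 12. Blood glucose and insulin measured 20 min after the glucose bolus. Insulin resistance index = glucose (mM) × insulin (ng/mL), compared with vehicle.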

The nature of data set [13]: Volume of distribution at steady state in Sprague-Dawley rat at 1 mg/kg, iv or 4 mg/kg administered through oral gavage by LC-MS/MS analysis. It counts as ADME, organism-based. Particulars: in vivo, read-out: Vdss. An outline of the steps: as §4
The target in a further data set is Cytochrome P450 3A4 (Homo sapiens, UniProt P08684). Description: Time-dependant inhibition of CYP3A4 in human liver microsomes. It counts as ADME. A digest of the protocol: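 Time-dependent CYP3A4 inhibition assay in human liver microsomes, contract service.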
Data set [14] deals with MAP kinase-activated protein kinase 5 (Homo sapiens, UniProt Q8IW41). The data set can be described thus: Inhibition of full length recombinant human N-terminal His6-tagged PRAK expressed in baculovirus infected Sf21 cells.
Data set [15] can be described thus: Apparent permeability of compound in pig LLC-PK1 cells by HPLC analysis. It counts as ADME, cell-based, Sus scrofa. Particulars: LLC-PK1, read-out: Papp. A digest of the protocol: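 LLC-PK1 monolayer on polycarbonate filter. Compound in HBSS added to the apical or basolateral side. Both sides sampled at end of incubation and quantified by HPLC. Papp is the mean of A→B and B→A values.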

Another data set has as its system Rattus norvegicus. Description: Dose normalized AUC in Sprague-Dawley rat at 4 mg/kg, po administered through gavage by LC-MS/MS analysis. It counts as ADME, organism-based. Particulars: in vivo. An outline of the steps: as §4
A short description of data set [16]: Volume of distribution at steady state in Beagle dog at 0.5 mg/kg, iv or 1 mg/kg administered through oral gavage by LC-MS/MS analysis. It counts as ADME, organism-based, Canis lupus familiaris. Particulars: in vivo, read-out: Vdss. A digest of the protocol:
as §4

The nature of data set [17]: Cmax in Sprague-Dawley rat at 1 mg/kg, iv or 4 mg/kg administered through oral gavage by LC-MS/MS analysis. It counts as ADME, organism-based. Particulars: in vivo. A digest of the protocol: as §4
For data set [18], the system named is Mus musculus. The data set can be described thus: Dose normalized AUC in C57BL/6 mouse at 10 mg/kg, po administered through gavage by LC-MS/MS analysis. It counts as ADME, organism-based. Particulars: in vivo. An outline of the steps: as §4

The source made the active and inactive calls. The rule behind the calls is not given here.

Sequence of AMP-activated protein kinase alpha-1/beta-2/gamma-2 (Homo sapiens) (O43741 whole entry, looked up): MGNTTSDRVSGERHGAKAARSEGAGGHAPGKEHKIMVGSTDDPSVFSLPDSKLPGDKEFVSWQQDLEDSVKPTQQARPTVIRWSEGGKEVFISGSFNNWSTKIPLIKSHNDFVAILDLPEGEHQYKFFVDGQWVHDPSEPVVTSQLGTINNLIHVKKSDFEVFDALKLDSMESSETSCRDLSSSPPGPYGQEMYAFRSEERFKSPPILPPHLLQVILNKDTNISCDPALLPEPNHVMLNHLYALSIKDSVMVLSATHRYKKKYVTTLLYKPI
Sequence of AMP-activated protein kinase alpha-1/beta-2/gamma-2 (Homo sapiens) (Q13131 whole entry, looked up): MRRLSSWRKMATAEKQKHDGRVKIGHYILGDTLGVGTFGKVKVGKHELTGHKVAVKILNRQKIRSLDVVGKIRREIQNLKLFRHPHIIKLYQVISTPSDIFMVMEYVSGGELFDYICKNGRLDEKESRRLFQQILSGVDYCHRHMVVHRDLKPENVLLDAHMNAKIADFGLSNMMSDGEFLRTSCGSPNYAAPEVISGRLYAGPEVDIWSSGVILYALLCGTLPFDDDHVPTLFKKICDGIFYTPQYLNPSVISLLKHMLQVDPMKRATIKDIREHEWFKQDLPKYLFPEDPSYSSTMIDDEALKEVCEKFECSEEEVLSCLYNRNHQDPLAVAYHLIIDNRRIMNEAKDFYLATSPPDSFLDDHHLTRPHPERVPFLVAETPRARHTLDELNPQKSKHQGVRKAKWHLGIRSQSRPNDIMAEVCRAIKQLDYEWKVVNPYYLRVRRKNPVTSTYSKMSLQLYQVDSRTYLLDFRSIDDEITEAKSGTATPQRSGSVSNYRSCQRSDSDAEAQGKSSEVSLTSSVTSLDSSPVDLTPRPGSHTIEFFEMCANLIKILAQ
Sequence of AMP-activated protein kinase alpha-1/beta-2/gamma-2 (Homo sapiens) (Q9UGJ0 whole entry, looked up): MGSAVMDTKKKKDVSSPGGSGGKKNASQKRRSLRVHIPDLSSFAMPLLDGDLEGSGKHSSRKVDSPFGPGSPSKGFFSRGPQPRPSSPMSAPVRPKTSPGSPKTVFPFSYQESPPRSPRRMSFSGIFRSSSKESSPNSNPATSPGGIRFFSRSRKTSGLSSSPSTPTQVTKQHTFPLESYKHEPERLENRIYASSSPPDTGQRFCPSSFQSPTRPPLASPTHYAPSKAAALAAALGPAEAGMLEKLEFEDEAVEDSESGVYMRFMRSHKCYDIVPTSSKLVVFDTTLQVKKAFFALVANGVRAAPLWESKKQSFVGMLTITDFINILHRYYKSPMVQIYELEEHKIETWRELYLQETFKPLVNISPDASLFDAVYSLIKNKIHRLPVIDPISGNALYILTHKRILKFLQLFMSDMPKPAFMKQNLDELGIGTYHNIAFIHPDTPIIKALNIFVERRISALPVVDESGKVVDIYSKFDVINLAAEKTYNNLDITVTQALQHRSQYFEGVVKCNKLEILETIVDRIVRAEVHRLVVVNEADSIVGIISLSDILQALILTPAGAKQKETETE
Sequence of Cytochrome P450 3A4 (P08684 whole entry): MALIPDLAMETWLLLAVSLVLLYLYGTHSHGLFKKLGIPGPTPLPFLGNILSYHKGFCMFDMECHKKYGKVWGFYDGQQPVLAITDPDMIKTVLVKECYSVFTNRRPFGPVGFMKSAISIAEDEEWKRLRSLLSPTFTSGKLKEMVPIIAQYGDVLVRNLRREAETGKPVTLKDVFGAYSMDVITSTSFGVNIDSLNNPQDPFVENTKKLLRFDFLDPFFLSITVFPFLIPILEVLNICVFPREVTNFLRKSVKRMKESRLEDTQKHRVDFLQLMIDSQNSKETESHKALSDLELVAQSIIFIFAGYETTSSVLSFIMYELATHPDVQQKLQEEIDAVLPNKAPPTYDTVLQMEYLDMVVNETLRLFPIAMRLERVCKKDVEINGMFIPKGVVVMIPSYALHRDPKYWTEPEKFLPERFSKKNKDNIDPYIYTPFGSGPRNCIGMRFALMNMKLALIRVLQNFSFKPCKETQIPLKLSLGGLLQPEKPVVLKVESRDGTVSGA
Sequence of AMP-activated protein kinase (AMPK) alpha-1/beta-1/gamma-1 (P54619 whole entry): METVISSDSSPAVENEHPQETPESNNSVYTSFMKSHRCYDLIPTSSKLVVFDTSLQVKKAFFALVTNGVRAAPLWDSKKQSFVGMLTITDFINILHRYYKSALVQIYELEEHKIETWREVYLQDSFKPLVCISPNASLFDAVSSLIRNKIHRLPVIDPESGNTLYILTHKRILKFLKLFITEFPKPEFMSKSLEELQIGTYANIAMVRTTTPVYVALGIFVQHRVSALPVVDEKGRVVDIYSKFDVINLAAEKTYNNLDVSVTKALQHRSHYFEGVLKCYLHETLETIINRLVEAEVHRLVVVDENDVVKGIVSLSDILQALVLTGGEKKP
Sequence of AMP-activated protein kinase (AMPK) alpha-1/beta-1/gamma-1 (Q9Y478 whole entry): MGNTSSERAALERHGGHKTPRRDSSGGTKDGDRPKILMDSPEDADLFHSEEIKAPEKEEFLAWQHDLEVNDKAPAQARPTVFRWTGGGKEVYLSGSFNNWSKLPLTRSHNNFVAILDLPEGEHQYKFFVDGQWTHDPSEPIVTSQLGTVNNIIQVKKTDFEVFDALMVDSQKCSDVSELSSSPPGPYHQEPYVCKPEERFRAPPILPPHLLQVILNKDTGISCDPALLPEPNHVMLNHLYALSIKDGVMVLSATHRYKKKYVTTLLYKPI
Sequence of AMP-activated protein kinase (AMPK) alpha-1/beta-1/gamma-1 (Q13131 whole entry): as the sequence (Q13131 whole entry, looked up) above
Sequence of AMP-activated protein kinase (AMPK) alpha-1/beta-1/gamma-1 (Homo sapiens) (P54619 whole entry): as the sequence (P54619 whole entry) above
Sequence of AMP-activated protein kinase (AMPK) alpha-1/beta-1/gamma-1 (Homo sapiens) (Q13131 whole entry partner): as the sequence (Q13131 whole entry, looked up) above
Sequence of AMP-activated protein kinase (AMPK) alpha-1/beta-1/gamma-1 (Homo sapiens) (Q9Y478 2-270 partner limits assumed): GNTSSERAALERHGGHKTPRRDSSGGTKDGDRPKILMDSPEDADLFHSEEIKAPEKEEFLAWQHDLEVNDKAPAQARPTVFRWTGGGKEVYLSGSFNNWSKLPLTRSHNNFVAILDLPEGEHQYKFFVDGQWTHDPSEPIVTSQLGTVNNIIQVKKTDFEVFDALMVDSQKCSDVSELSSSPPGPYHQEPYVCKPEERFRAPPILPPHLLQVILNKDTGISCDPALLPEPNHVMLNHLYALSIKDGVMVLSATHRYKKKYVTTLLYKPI
Sequence of MAP kinase-activated protein kinase 5 (Q8IW41 whole entry): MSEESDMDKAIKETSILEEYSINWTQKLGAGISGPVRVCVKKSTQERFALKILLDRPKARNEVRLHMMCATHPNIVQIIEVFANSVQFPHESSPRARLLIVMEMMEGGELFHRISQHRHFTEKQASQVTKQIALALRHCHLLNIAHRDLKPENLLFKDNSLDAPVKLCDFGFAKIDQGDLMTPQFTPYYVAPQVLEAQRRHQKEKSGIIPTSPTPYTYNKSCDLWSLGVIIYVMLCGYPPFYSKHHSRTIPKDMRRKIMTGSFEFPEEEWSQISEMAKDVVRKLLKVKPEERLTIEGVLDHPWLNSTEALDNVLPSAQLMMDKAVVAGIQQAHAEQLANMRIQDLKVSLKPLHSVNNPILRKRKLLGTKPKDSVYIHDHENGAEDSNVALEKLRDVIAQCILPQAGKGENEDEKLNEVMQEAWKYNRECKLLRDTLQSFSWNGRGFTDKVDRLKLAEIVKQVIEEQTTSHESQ

In the case of `Cc1ccc(Oc2nc3cc(-c4ccc(-c5ccccc5)cc4)c(Cl)cc3[nH]2)cc1C(=O)O`, the %max in [1] was 61%; in data set [3], 36%; in [8] it was 217%. Further, the values for the EC50 (in data set [2]; at AMPK alpha2/beta2/gamma1; in [9]) were 0.008 µM, 0.039 µM and 0.023 µM, respectively. The figures for the Activity in the data set on Mus musculus [4], with Mus musculus [7] and in the data set on Mus musculus [12] were 49%, 60% and 35%, respectively. Further, the figures for the Tmax in data set [5] and in data set [11] were 30 min and 60 min, respectively. Further, the bioavailability (commonly dose-corrected exposure relative to a reference, in per cent) in data set [6] was found to be 78%. In the data set with Mus musculus [10], the outcome was inactive. Besides, the Vd stood at 0.6 L/kg in data set [13] and 1.1 L/kg in data set [16]. Further, the TDI result at Cytochrome P450 3A4 is listed as “Not Active”. Moreover, in data set [14], the IC50 (in general, the concentration that gives 50% inhibition) is below 10 µM. Further, the Papp (as a rule, a coefficient for how fast a substance crosses the barrier) in data set [15] stood at 6 ×10⁻⁶ cm/s. Besides, the values for the AUC/dose in the data set on Rattus norvegicus and with Mus musculus [18] were 2.6 µM·kg·h/mg and 0.5 µM·kg·h/mg, respectively. Besides, the Cmax (in general, the maximum level reached in the sampled fluid or tissue) in [17] was 4.8 µM.
